Source: PubChem BioAssay AID623951 (Broad Institute, 2012)

Biological target: PvdQ acyl-homoserine lactone acylase (Pseudomonas aeruginosa LESB58)
Assay: PvdQ acylase enzyme activity blockers – biochemical, fluorescence, plate reader, dry powder samples, dose response (AID 623951)
Conditions: purified PvdQ, 4-MU laurate hydrolysis
Summary of the method: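 System: purified Pseudomonas aeruginosa PvdQ acylase enzyme; Amount: PvdQ enzyme at 0.02 µM final; Medium: Tris pH 8.0 buffer with NaCl, TCEP and Triton X-100; Probe or stimulus: 0.8 mM 4-MU laurate; Incubation: 30 min enzyme–compound pre-incubation, 60 min reaction, room temperature; Technique: fluorescence, ex 303–367 nm, em 440–460 nm.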

AC50 [nM]	SMILES
2660	N#Cc1ccc(C(C#N)c2ccc(Cl)cc2)nc1 (stereo unspecified)
2700	N#Cc1ccc(C(C#N)c2ccc(Cl)cc2Cl)nc1 (stereo unspecified)
240	COc1cccc(C(C#N)c2ccc(F)cc2)n1 (stereo unspecified)
380	N#Cc1cccc(C(C#N)c2ccc(Cl)cc2Cl)n1 (stereo unspecified)
546	N#CC(c1ccc(Cl)cc1)c1ccc(C(F)(F)F)cn1 (stereo unspecified)
802	N#CC(c1ccc(C(F)(F)F)c(Cl)n1)c1ccc(Cl)cc1F (stereo unspecified)
43.4	N#CC(c1ccc(C(F)(F)F)cc1)c1cccc(C(F)(F)F)n1 (stereo unspecified)
118	CCCCC(C#N)c1ccc(Cl)cc1 (stereo unspecified)
936	N#CC(c1cccc(Cl)n1)c1ccccc1OC(F)(F)F (stereo unspecified)
1390	N#CC(c1ccc(C(F)(F)F)cc1)c1ccc(C(F)(F)F)c(Cl)n1 (stereo unspecified)
5.76	N#CC(c1ccc(Cl)cc1)c1ncccc1Cl (stereo unspecified)
287	N#CC(c1ccc(C(F)(F)F)cc1)c1cccc(Cl)n1 (stereo unspecified)
271	Cc1ccc(C(C#N)c2ccc(Cl)cc2)nc1 (stereo unspecified)
182	CCCCC(C#N)c1ccc(C(F)(F)F)cc1 (stereo unspecified)
258	N#CC(CC1CC1)c1ccc(Cl)cc1 (stereo unspecified)
140	N#Cc1cccc(C(C#N)c2ccc(Cl)cc2F)n1 (stereo unspecified)
11.7	N#CC(c1ccc(F)cc1)c1cccc(C(F)(F)F)n1 (stereo unspecified)
< 3	N#CC(c1cccc(C(F)(F)F)n1)c1ccc(Cl)cc1F (stereo unspecified)
138	N#Cc1cccc(C(C#N)c2ccc(Cl)cc2)n1 (stereo unspecified)
414	N#CC(c1ccc(Cl)cc1)c1ccc(C(F)(F)F)c(Cl)n1 (stereo unspecified)

AC50 [nM]	SMILES
138	Cc1cccc(C(C#N)c2ccc(Cl)cc2)n1 (stereo unspecified)
1300	CCCCC(C#N)c1ccccc1OC(F)(F)F (stereo unspecified)
142	Cc1ccc(C(C#N)c2ccc(F)cc2)nc1C#N (stereo unspecified)
5630	CC(C#N)(c1ccc(Cl)cc1)c1ccc(C(F)(F)F)cn1 (stereo unspecified)
221	Cc1ccc(C(C#N)c2ccc(Cl)cc2)nc1C#N (stereo unspecified)
203	N#CC(c1cccc(Cl)n1)c1ccc(Cl)cc1Cl (stereo unspecified)
433	N#CC(c1ccc(C(F)(F)F)c(Cl)n1)c1ccccc1OC(F)(F)F (stereo unspecified)
11.1	N#CC(c1ccc(Cl)cc1)c1cccc(C(F)(F)F)n1 (stereo unspecified)
457	CCCCC(C#N)c1ccc(Cl)cc1F (stereo unspecified)
467	Cc1ccc(C(C#N)c2ccccc2OC(F)(F)F)nc1C#N (stereo unspecified)
1530	N#CC(c1cccc(C(F)(F)F)n1)c1ccccc1OC(F)(F)F (stereo unspecified)
99.4	CCCC(C#N)c1ccc(Cl)cc1 (stereo unspecified)
398	N#CC(c1ccc(F)cc1)c1ccc(C(F)(F)F)c(Cl)n1 (stereo unspecified)
62.8	N#CC(c1ccc(Cl)cc1)c1ccc(Cl)cn1 (stereo unspecified)
121	CC(C)CC(C#N)c1ccc(Cl)cc1 (stereo unspecified)
831	N#CC(c1ccc(C(F)(F)F)c(Cl)n1)c1ccc(Cl)cc1Cl (stereo unspecified)
1340	N#Cc1cccc(C(C#N)c2ccccc2OC(F)(F)F)n1 (stereo unspecified)
279	N#CC(c1ccc(Cl)cc1Cl)c1ncccc1Cl (stereo unspecified)
77	N#CC(c1cccc(Cl)n1)c1ccc(Cl)cc1F (stereo unspecified)
20.2	CCCCC(C#N)c1ccc(F)cc1 (stereo unspecified)

SMILES	AC50 [nM]
CCCCC(C#N)c1ccc(Cl)cc1Cl (stereo unspecified)	75.6
